According to ChEMBL document CHEMBL1156108, “Synthesis and biological evaluation of p38alpha kinase-targeting dialkynylimidazoles” (Bioorg Med Chem Lett, 2009):
One block for each compound: values may come before it.

Tests used:
[1] = target: T1, Mitogen-activated protein kinase 14 (Homo sapiens, UniProt Q16539); assay: Inhibition of p38alpha by FRET assay
[2] = target: T1, Mitogen-activated protein kinase 14; assay: Inhibition of p38alpha at 10 uM by FRET assay
Outline: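 Single-concentration screen against p38α, read at a fixed 60 min time-point. Reported as percent inhibition from tests run in duplicate.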

[3] = target: Ribosomal protein S6 kinase alpha-3 (Homo sapiens) (UniProt P51812); assay: Inhibition of human RPS6KA3 at 20 uM by FRET assay
[4] = target: Tyrosine-protein kinase JAK3 (Homo sapiens) (UniProt P52333); assay: Inhibition of human JAK3 at 20 uM by FRET assay
[5] = target: Epidermal growth factor receptor (Homo sapiens) (UniProt P00533); assay: Inhibition of human EGFR at 20 uM by FRET assay
[6] = target: Platelet-derived growth factor receptor beta (Homo sapiens) (UniProt P09619); assay: Inhibition of human PDGFRbeta at 20 uM by FRET assay
[7] = target: Interleukin-1 receptor-associated kinase 4 (Homo sapiens) (UniProt Q9NWZ3); assay: Inhibition of human IRAK4 at 20 uM by FRET assay
[8] = target: Dual specificity mitogen-activated protein kinase kinase 1 (Homo sapiens) (UniProt Q02750); assay: Inhibition of human MEK1 at 20 uM by FRET assay
[9] = target: Hepatocyte growth factor receptor (Homo sapiens) (UniProt P08581); assay: Inhibition of human MET at 20 uM by FRET assay
[10] = target: T2, Mitogen-activated protein kinase kinase kinase kinase 4 (Homo sapiens, UniProt O95819); assay: Inhibition of human MAP4K4 by FRET assay
[11] = target: Serine/threonine-protein kinase PLK1 (Homo sapiens) (UniProt P53350); assay: Inhibition of human PLK1 at 20 uM by FRET assay
[12] = target: Proto-oncogene tyrosine-protein kinase receptor Ret (Homo sapiens) (UniProt P07949); assay: Inhibition of human RET at 20 uM by FRET assay
[13] = target: Serine/threonine-protein kinase pim-1 (Homo sapiens) (UniProt P11309); assay: Inhibition of human PIM1 at 20 uM by FRET assay
[14] = target: Mitogen-activated protein kinase 9 (Homo sapiens) (UniProt P45984); assay: Inhibition of human JNK2 at 20 uM by FRET assay
[15] = target: RAF proto-oncogene serine/threonine-protein kinase (Homo sapiens) (UniProt P04049); assay: Inhibition of human RAF1 at 20 uM by FRET assay
[16] = target: Mitogen-activated protein kinase 8 (Homo sapiens) (UniProt P45983); assay: Inhibition of human JNK1 at 20 uM by FRET assay
[17] = target: Insulin-like growth factor 1 receptor (Homo sapiens) (UniProt P08069); assay: Inhibition of human IGF1R at 20 uM by FRET assay
[18] = target: RAC-alpha serine/threonine-protein kinase (Homo sapiens) (UniProt P31749); assay: Inhibition of human AKT1 at 20 uM by FRET assay
[19] = target: Casein kinase I isoform gamma-2 (Homo sapiens) (UniProt P78368); assay: Inhibition of human CK1gamma2 at 20 uM by FRET assay
[20] = target: MAP kinase-activated protein kinase 2 (Homo sapiens) (UniProt P49137); assay: Inhibition of human MAPKAPK2 at 20 uM by FRET assay
[21] = target: Casein kinase II subunit alpha (Homo sapiens) (UniProt P68400); assay: Inhibition of human CK2alpha1 at 20 uM by FRET assay
[22] = target: Inhibitor of nuclear factor kappa-B kinase subunit beta (Homo sapiens) (UniProt O14920); assay: Inhibition of human IKK-beta at 20 uM by FRET assay
[23] = Selectivity ratio for IC50 of p38alpha to IC50 of p38beta
[24] = target: Protein kinase C beta type (Homo sapiens) (UniProt P05771); assay: Inhibition of human PKCbeta1 at 20 uM by FRET assay
[25] = target: Mast/stem cell growth factor receptor Kit (Homo sapiens) (UniProt P10721); assay: Inhibition of human KIT at 20 uM by FRET assay
[26] = target: Tyrosine-protein kinase Lck (Homo sapiens) (UniProt P06239); assay: Inhibition of human LCK at 20 uM by FRET assay
[27] = target: Ribosomal protein S6 kinase beta-1 (Homo sapiens) (UniProt P23443); assay: Inhibition of human p70S6K at 20 uM by FRET assay
Outline: (§1)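 Single-point screen at one fixed concentration, run across a panel of 53 additional human kinases, which includes this enzyme.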

[28] = target: High affinity nerve growth factor receptor (Homo sapiens) (UniProt P04629); assay: Inhibition of human NTRK1 at 20 uM by FRET assay
[29] = target: Serine/threonine-protein kinase mTOR (Homo sapiens) (UniProt P42345); assay: Inhibition of human FRAP1 at 20 uM by FRET assay
[30] = target: Vascular endothelial growth factor receptor 2 (Homo sapiens) (UniProt P35968); assay: Inhibition of human KDR at 20 uM by FRET assay
Sequence of Vascular endothelial growth factor receptor 2 (Homo sapiens) (P35968 whole entry): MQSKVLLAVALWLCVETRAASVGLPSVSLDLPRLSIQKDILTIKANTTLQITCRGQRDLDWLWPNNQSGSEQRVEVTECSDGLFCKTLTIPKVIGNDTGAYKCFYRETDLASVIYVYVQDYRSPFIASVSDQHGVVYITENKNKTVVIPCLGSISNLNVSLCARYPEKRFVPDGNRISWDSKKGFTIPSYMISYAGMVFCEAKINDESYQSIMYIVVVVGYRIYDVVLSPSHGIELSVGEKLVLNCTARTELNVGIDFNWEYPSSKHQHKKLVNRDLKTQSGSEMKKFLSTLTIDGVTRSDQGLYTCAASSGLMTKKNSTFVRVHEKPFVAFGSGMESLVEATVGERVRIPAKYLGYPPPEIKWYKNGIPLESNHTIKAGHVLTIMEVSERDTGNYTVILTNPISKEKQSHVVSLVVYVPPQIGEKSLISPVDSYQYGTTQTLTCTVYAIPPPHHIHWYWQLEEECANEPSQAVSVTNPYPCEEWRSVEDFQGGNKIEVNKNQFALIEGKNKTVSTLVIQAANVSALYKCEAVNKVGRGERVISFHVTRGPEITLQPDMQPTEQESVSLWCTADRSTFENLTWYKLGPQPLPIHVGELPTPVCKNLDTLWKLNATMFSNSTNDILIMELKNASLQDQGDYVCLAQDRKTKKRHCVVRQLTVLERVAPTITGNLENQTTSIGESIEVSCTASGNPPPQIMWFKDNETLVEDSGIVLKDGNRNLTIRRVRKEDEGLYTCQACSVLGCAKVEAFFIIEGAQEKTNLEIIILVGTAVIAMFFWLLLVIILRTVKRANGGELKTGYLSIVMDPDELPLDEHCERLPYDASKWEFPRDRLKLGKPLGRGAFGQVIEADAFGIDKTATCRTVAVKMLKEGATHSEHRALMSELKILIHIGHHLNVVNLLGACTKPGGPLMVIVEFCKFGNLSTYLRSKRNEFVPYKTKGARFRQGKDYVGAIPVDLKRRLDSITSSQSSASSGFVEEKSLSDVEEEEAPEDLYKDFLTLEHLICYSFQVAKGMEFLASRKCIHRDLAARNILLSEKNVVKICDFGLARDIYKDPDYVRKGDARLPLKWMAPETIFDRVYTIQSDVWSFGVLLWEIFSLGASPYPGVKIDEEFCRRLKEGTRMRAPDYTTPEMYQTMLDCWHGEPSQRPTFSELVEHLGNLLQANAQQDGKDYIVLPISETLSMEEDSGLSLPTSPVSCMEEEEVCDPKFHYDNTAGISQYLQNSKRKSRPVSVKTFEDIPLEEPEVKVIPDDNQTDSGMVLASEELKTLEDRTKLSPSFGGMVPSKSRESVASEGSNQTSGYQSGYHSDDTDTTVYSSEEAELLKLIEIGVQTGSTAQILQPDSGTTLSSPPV

[31] = target: Mitogen-activated protein kinase 13 (Homo sapiens) (UniProt O15264); assay: Inhibition of human p38delta at 20 uM by FRET assay; outline: as §1
[32] = target: Tyrosine-protein kinase BTK (Homo sapiens) (UniProt Q06187); assay: Inhibition of human BTK at 20 uM by FRET assay
Sequence of Tyrosine-protein kinase BTK (Homo sapiens) (Q06187 whole entry): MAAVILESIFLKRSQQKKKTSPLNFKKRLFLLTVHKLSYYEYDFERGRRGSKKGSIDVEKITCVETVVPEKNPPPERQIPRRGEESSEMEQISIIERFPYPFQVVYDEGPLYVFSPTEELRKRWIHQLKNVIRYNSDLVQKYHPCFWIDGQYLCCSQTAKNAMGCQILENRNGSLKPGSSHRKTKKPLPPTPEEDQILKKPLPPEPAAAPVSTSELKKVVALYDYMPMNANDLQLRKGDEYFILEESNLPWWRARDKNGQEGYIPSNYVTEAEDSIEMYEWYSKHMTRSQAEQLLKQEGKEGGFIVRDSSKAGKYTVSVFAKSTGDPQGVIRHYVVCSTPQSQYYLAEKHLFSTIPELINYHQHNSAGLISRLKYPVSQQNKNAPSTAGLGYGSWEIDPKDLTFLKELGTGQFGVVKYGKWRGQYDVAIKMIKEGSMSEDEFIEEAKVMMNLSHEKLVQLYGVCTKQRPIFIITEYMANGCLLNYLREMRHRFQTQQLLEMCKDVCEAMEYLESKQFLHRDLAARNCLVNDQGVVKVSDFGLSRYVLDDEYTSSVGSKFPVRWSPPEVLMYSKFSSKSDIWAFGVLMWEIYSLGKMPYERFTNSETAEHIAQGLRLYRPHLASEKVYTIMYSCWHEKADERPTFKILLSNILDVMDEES

[33] = target: Glycogen synthase kinase-3 beta (Homo sapiens) (UniProt P49841); assay: Inhibition of human GSK3-beta at 20 uM by FRET assay
[34] = target: Mitogen-activated protein kinase 1 (Homo sapiens) (UniProt P28482); assay: Inhibition of human ERK2 at 20 uM by FRET assay
[35] = target: Tyrosine-protein kinase ABL1 (Homo sapiens) (UniProt P00519); assay: Inhibition of human ABL1 at 20 uM by FRET assay
[36] = target: Cyclin-dependent kinase 1/cyclin B (Homo sapiens) (UniProt P06493+P14635+Q8WWL7+O95067); assay: Inhibition of human CDK1/cyclin B at 20 uM by FRET assay; format: protein-complex assay
[37] = target: Serine/threonine-protein kinase Chk1 (Homo sapiens) (UniProt O14757); assay: Inhibition of human CHK1 at 20 uM by FRET assay
[38] = target: Mitogen-activated protein kinase 12 (Homo sapiens) (UniProt P53778); assay: Inhibition of human p38-gamma at 20 uM by FRET assay
Sequence of Mitogen-activated protein kinase 12 (Homo sapiens) (P53778 whole entry): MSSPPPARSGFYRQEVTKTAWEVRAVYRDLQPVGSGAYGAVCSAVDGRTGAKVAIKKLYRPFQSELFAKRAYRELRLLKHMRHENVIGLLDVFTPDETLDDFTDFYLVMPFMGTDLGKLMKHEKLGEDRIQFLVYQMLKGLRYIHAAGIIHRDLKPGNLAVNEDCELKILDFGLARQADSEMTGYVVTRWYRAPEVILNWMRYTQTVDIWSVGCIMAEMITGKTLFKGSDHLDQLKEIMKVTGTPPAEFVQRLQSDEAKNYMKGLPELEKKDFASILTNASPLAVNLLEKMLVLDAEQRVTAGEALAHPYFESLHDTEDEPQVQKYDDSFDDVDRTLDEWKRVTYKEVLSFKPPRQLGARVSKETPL

[39] = target: T2, Mitogen-activated protein kinase kinase kinase kinase 4; assay: Inhibition of human MAP4K4 at 20 uM by FRET assay
[40] = target: Serine/threonine-protein kinase PAK 4 (Homo sapiens) (UniProt O96013); assay: Inhibition of human PAK4 at 20 uM by FRET assay
[41] = target: Serine/threonine-protein kinase Nek1 (Homo sapiens) (UniProt Q96PY6); assay: Inhibition of human NEK1 at 20 uM by FRET assay
[42] = target: Receptor tyrosine-protein kinase erbB-2 (Homo sapiens) (UniProt P04626); assay: Inhibition of human ERBB2 at 20 uM by FRET assay
CYP2D6 = CYP2D6 (Homo sapiens, UniProt P10635); assay: Inhibition of CYP2D6 at 10 uM; format: ADME
Sequence of CYP2D6 (P10635 whole entry): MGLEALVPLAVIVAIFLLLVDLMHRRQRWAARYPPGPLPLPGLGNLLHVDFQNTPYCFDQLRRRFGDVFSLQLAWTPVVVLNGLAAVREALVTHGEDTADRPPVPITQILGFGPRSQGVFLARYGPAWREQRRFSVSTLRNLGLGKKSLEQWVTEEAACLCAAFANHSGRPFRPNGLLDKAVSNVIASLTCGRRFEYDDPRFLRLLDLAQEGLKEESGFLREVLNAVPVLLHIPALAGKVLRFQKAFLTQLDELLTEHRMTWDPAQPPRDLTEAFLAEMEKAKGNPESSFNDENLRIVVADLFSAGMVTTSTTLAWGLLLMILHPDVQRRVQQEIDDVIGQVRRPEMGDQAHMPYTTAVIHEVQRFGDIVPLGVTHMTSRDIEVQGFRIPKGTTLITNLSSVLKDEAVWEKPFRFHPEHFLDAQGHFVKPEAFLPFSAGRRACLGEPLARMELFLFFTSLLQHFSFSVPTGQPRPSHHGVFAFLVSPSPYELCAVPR

[43] = target: Rho-associated protein kinase 1 (Homo sapiens) (UniProt Q13464); assay: Inhibition of human ROCK1 at 20 uM by FRET assay
[44] = target: Aurora kinase A (Homo sapiens) (UniProt O14965); assay: Inhibition of human Aurora A at 20 uM by FRET assay
[45] = target: Ephrin type-A receptor 2 (Homo sapiens) (UniProt P29317); assay: Inhibition of human EPHA2 at 20 uM by FRET assay
[46] = target: Fibroblast growth factor receptor 1 (Homo sapiens) (UniProt P11362); assay: Inhibition of human FGFR1 at 20 uM by FRET assay
Sequence of Fibroblast growth factor receptor 1 (Homo sapiens) (P11362 22-822 limits assumed): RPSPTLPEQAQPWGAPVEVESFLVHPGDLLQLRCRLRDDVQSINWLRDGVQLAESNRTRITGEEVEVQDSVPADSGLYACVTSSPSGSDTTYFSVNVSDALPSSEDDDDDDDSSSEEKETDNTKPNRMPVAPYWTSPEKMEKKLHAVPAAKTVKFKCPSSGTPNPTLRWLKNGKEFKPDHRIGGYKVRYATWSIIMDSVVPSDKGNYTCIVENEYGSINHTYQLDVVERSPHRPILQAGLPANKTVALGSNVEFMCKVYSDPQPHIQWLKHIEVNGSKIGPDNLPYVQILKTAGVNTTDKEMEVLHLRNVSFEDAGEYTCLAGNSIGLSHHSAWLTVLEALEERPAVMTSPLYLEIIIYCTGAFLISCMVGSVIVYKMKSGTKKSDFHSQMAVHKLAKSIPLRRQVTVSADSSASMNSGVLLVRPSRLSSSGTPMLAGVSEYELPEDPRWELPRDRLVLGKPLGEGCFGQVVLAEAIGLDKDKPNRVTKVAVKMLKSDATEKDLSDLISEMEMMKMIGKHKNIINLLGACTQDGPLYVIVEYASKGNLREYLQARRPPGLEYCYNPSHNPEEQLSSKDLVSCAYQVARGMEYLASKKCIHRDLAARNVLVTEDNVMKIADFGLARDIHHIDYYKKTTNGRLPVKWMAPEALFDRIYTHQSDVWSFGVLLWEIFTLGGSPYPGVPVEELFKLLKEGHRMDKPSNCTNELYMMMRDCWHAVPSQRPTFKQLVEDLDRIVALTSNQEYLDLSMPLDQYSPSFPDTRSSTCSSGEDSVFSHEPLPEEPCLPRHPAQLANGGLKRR

[47] = target: Activin receptor type-1B (Homo sapiens) (UniProt P36896); assay: Inhibition of human ALK4 at 20 uM by FRET assay
[48] = target: Receptor-type tyrosine-protein kinase FLT3 (Homo sapiens) (UniProt P36888); assay: Inhibition of human FLT3 at 20 uM by FRET assay
[49] = target: Dual specificity tyrosine-phosphorylation-regulated kinase 3 (Homo sapiens) (UniProt O43781); assay: Inhibition of human DYRK3 at 20 uM by FRET assay
[50] = target: Mitogen-activated protein kinase 11 (Homo sapiens, UniProt Q15759); assay: Inhibition of p38beta by FRET assay
[51] = target: Tyrosine-protein kinase SYK (Homo sapiens) (UniProt P43405); assay: Inhibition of human SYK at 20 uM by FRET assay
[52] = target: Serine/threonine-protein kinase MARK2 (Homo sapiens) (UniProt Q7KZI7); assay: Inhibition of human MARK2 at 20 uM by FRET assay
Sequence of Serine/threonine-protein kinase MARK2 (Homo sapiens) (Q7KZI7 whole entry): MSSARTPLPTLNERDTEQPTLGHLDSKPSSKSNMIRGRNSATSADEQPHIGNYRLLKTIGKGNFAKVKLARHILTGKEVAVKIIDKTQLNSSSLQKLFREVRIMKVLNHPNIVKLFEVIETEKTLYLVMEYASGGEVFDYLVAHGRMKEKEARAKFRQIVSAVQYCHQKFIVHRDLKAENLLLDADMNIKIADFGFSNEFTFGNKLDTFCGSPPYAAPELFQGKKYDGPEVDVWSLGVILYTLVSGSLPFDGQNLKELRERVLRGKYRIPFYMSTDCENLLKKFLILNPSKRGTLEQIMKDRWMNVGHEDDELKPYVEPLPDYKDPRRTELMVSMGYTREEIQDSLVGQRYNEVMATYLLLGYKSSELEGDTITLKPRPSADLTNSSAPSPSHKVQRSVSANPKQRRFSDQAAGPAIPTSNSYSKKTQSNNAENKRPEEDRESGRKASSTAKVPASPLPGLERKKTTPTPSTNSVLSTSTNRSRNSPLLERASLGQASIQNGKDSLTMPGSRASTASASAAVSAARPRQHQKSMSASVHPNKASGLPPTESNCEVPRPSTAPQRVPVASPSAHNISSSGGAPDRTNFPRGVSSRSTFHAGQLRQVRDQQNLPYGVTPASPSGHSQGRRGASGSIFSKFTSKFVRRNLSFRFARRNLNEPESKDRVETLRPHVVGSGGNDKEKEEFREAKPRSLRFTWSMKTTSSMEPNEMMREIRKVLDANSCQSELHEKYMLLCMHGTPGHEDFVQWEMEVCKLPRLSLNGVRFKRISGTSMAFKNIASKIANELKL

[53] = target: cAMP-dependent protein kinase catalytic subunit alpha (Homo sapiens) (UniProt P17612); assay: Inhibition of human PRKACA at 20 uM by FRET assay
[54] = target: Angiopoietin-1 receptor (Homo sapiens) (UniProt Q02763); assay: Inhibition of human TEK at 20 uM by FRET assay
[55] = target: Proto-oncogene tyrosine-protein kinase Src (Homo sapiens) (UniProt P12931); assay: Inhibition of human SRC at 20 uM by FRET assay
[56] = target: Insulin receptor (Homo sapiens) (UniProt P06213); assay: Inhibition of human INSR at 20 uM by FRET assay

T1 sequence (Q16539 whole entry): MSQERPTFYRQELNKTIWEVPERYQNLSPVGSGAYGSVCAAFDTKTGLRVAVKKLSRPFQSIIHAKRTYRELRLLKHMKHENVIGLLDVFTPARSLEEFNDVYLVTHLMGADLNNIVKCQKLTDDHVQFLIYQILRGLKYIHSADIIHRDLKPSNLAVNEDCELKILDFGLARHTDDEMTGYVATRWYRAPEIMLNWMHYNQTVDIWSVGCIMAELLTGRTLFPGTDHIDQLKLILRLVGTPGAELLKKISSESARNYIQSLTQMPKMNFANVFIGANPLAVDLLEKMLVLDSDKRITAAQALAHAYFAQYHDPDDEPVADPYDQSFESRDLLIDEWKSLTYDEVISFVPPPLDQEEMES

Structure (SMILES): OCC#Cc1nc(-c2ccc(F)cc2)c(-c2ccncc2)n1C#Cc1ccccc1
- inhibition [2]: 83%

Structure (SMILES): OCCC#Cc1nc(-c2ccc(F)cc2)c(-c2ccncc2)n1C#Cc1ccccc1
- inhibition [2]: 75%

Structure (SMILES): C#Cn1c(C#CCCO)nc(-c2ccc(F)cc2)c1-c1ccncc1
- inhibition [3]: 0%
- inhibition [4]: 4%
- inhibition [5]: 84%
- inhibition [6]: 10%
- inhibition [7]: 1%
- inhibition [2]: 100%
- inhibition [8]: 10%
- inhibition [9]: 11%
- IC50 [10]: 4.2 µM
- inhibition [11]: 7%
- inhibition [12]: 21%
- inhibition [13]: 3%
- inhibition [14]: 88%
- inhibition [15]: 82%
- inhibition [16]: 21%
- inhibition [17]: -1%
- inhibition [18]: 29%
- inhibition [19]: 36%
- inhibition [20]: 3%
- inhibition [21]: 3%
- inhibition [22]: 5%
- Ratio IC50 [23]: > 25
- inhibition [24]: 80%
- inhibition [25]: 5%
- inhibition [26]: 48%
- inhibition [27]: 7%
- inhibition [28]: 1%
- inhibition [29]: 6%
- inhibition [30]: 36%
- inhibition [31]: 12%
- inhibition [32]: 9%
- inhibition [33]: 44%
- inhibition [34]: 6%
- inhibition [35]: 15%
- inhibition [36]: 3%
- inhibition [37]: 5%
- inhibition [38]: 14%
- inhibition [39]: 92%
- inhibition [40]: 8%
- inhibition [41]: 11%
- inhibition [42]: 41%
- inhibition at 10 µM (CYP2D6): 4%
- inhibition [43]: 15%
- inhibition [44]: 7%
- inhibition [45]: 23%
- inhibition [46]: 8%
- inhibition [47]: 72%
- inhibition [48]: 17%
- inhibition [49]: 8%
- IC50 [50]: 5.4 µM
- IC50 [1]: 0.2 µM
- inhibition [51]: 3%
- inhibition [52]: 14%
- inhibition [53]: 50%
- inhibition [54]: 5%
- inhibition [55]: 27%
- inhibition [56]: 7%

Structure (SMILES): C#Cc1nc(-c2ccc(F)cc2)c(-c2ccncc2)n1C#Cc1ccccc1
- inhibition [2]: 28%

Structure (SMILES): OCC#Cc1nc(-c2ccncc2)c(-c2ccc(F)cc2)n1C#Cc1ccccc1
- inhibition [2]: 63%

Structure (SMILES): C[S+]([O-])c1ccc(-c2nc(-c3ccncc3)c(-c3ccc(F)cc3)[nH]2)cc1 (stereo not given) [SB-203580]
- inhibition at 10 µM (CYP2D6): 78%

Results, then the compound that gave them:

- IC50 [1]: 0.37 µM
Structure (SMILES): OCCc1cc(Cl)n2c(-c3ccncc3)c(-c3ccc(F)cc3)nc2c1

- inhibition [2]: 53%
Structure (SMILES): OCCC#Cc1nc(-c2ccncc2)c(-c2ccc(F)cc2)n1C#Cc1ccccc1

- inhibition [2]: 19%
Structure (SMILES): C#Cc1nc(-c2ccncc2)c(-c2ccc(F)cc2)n1C#Cc1ccccc1
